Reference: ChEMBL document CHEMBL1156724, “Synthesis of triazole-oxazolidinones via a one-pot reaction and evaluation of their antimicrobial activity” (2008)
≈ marks a conversion by molar mass, not a printed value. Calls of active or inactive are those of the source. No cut-off for these calls is given here.

Experiments:
Format in all cases: functional
[1] = tested on: Bacillus subtilis; assay: Antibacterial activity against Bacillus subtilis ATCC 6633 after 24 hrs visualized by MTT analyzed by broth microdilution assay; settings: ATCC 6633, 24 h
[2] = tested on: Enterococcus faecalis; assay: Antibacterial activity against Enterococcus faecalis ATCC 29212 assessed as zone of inhibition diameter at 1 mg/mL after 24 hrs by Kirby-Bauer disk diffusion assay
Procedure, shortened: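 Inoculum grown in Mueller–Hinton broth ~24 h at 37 °C, 180 rpm, then plated on nutrient agar. Kirby–Bauer disk method: 10 µL of 1 mg/mL solution in DMSO applied to 6 mm sterile paper disk; vancomycin (1 mg/mL in water) positive control, DMSO negative control. Plates incubated 24 h at 37 °C; inhibition zone diameter measured.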

[3] = tested on: Mycolicibacterium smegmatis; assay: Antibacterial activity against Mycobacterium smegmatis ATCC 14468 assessed as zone of inhibition diameter at 1 mg/mL after 48 hrs by Kirby-Bauer disk diffusion assay; settings: ATCC 14468, 48 h, read-out: IZ
Procedure, shortened: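 Kirby–Bauer disk diffusion on Middlebrook 7H10 agar with 0.5% glycerol and OADC. Inoculum grown in 7H9 with 0.2% glycerol and ADC about 24 h at 37 °C, 180 rpm. 10 µL of 1 mg/mL compound in DMSO applied to 6 mm disks. INH (1 mg/mL in DMSO) positive control, DMSO negative control. Plates incubated 48 h at 37 °C. Inhibition zone diameter measured.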

[4] = tested on: Mycolicibacterium smegmatis; assay: Antibacterial activity against Mycobacterium smegmatis ATCC 14468 after 48 hrs visualized by MTT […]; settings: ATCC 14468, 48 h
[5] = tested on: Enterococcus faecalis; assay: Antibacterial activity against Enterococcus faecalis ATCC 29212 after 24 hrs visualized by MTT analyzed by broth microdilution assay; settings: ATCC 29212, 24 h
[6] = tested on: Bacillus subtilis; assay: Antibacterial activity against Bacillus subtilis ATCC 6633 assessed as zone of inhibition diameter at 1 mg/mL after 24 hrs by Kirby-Bauer disk diffusion assay; settings: ATCC 6633, 24 h, read-out: IZ
Procedure, shortened: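 Kirby–Bauer disk diffusion on nutrient agar, inoculum grown in Mueller–Hinton broth about 24 h at 37 °C, 180 rpm. 10 µL of 1 mg/mL compound in DMSO applied to 6 mm paper disks. Vancomycin (1 mg/mL in water) positive control, DMSO negative control. Plates incubated 24 h at 37 °C. Inhibition zone diameter measured.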

Row | Compound | MIC [1] | Activity [2] | zone of inhibition at 1000 µg/mL [3] | MIC [4] | MIC [5] | zone of inhibition at 1000 µg/mL [6] | zone of inhibition at 1000 µg/mL ([2]; ATCC 29212, 24 h, read-out: IZ)
1 | CC(=O)c1ccc(N2CC(Cn3cc(CCO)nn3)OC2=O)cc1 (stereo not drawn) | > 32 µg/mL | inactive | 15 mm | 16 µg/mL (≈ 48.4 µM) | > 32 µg/mL | 17 mm | 
2 | CC(=O)c1ccc(N2CC(Cn3ccnn3)OC2=O)cc1 (stereo not drawn) | 4 µg/mL (≈ 14 µM) | inactive | 25 mm | 1 µg/mL (≈ 3.49 µM) | 16 µg/mL (≈ 55.9 µM) | 26 mm | 
3 | CN[C@H](CC(C)C)C(=O)N[C@H]1C(=O)N[C@@H](CC(N)=O)C(=O)N[C@H]2C(=O)N[C@H]3C(=O)N[C@H](C(=O)N[C@H](C(=O)O)c4cc(O)cc(O)c4-c4cc3ccc4O)[C@H](O)c3ccc(c(Cl)c3)Oc3cc2cc(c3O[C@@H]2O[C@H](CO)[C@@H](O)[C@H](O)[C@H]2O[C@H]2C[C@](C)(N)[C@H](O)[C@H](C)O2)Oc2ccc(cc2Cl)[C@H]1O [VANCOMYCIN] | 0.5 µg/mL (≈ 0.345 µM) |  |  |  | 1 µg/mL (≈ 0.69 µM) | 15 mm | 14 mm
4 | NNC(=O)c1ccncc1 [ISONIAZID] |  |  | 17 mm | 4 µg/mL (≈ 29.2 µM) |  |  | 
